pIC50: −log10 of the molar value. Converted amounts (≈) assume the structure as drawn. The source made the active and inactive calls. No cut-off for these calls is given here.
Experiments:
Erythrocyte [1] = test: Hemolytic activity in human RBC assessed as hemolysis incubated for 45 mins by absorbance based microplate reader analysis; format: toxicity, cell-based; conditions: 0.75 h
[2] = Microsomal stability in human liver microsomes assessed as intrinsic clearance at 1 uM and measured upto 60 mins in presence of NADPH by LC-MS/MSC analysis; format: ADME, Microsome; conditions: read-out: CLH
Erythrocyte [3] = test: Hemolytic activity in mouse RBC assessed as hemolysis incubated for 45 mins by absorbance based microplate reader analysis; format: toxicity, cell-based; conditions: 0.75 h
[4] = biological target: ALK tyrosine kinase receptor (Homo sapiens, UniProt Q9UM73); test: Inhibition of N-terminal flag-tagged NanoLuc fused ALK kinase domain (1072 to 1410 residues) (unknown origin) expressed in mouse BaF3 cells assessed as reduction in BRET signal incubated for 2 hrs in presence of CPD-1571 tracer by NanoBRET assay; format: cell-based
Chain of ALK tyrosine kinase receptor (Q9UM73 whole entry, the tested form may be a part): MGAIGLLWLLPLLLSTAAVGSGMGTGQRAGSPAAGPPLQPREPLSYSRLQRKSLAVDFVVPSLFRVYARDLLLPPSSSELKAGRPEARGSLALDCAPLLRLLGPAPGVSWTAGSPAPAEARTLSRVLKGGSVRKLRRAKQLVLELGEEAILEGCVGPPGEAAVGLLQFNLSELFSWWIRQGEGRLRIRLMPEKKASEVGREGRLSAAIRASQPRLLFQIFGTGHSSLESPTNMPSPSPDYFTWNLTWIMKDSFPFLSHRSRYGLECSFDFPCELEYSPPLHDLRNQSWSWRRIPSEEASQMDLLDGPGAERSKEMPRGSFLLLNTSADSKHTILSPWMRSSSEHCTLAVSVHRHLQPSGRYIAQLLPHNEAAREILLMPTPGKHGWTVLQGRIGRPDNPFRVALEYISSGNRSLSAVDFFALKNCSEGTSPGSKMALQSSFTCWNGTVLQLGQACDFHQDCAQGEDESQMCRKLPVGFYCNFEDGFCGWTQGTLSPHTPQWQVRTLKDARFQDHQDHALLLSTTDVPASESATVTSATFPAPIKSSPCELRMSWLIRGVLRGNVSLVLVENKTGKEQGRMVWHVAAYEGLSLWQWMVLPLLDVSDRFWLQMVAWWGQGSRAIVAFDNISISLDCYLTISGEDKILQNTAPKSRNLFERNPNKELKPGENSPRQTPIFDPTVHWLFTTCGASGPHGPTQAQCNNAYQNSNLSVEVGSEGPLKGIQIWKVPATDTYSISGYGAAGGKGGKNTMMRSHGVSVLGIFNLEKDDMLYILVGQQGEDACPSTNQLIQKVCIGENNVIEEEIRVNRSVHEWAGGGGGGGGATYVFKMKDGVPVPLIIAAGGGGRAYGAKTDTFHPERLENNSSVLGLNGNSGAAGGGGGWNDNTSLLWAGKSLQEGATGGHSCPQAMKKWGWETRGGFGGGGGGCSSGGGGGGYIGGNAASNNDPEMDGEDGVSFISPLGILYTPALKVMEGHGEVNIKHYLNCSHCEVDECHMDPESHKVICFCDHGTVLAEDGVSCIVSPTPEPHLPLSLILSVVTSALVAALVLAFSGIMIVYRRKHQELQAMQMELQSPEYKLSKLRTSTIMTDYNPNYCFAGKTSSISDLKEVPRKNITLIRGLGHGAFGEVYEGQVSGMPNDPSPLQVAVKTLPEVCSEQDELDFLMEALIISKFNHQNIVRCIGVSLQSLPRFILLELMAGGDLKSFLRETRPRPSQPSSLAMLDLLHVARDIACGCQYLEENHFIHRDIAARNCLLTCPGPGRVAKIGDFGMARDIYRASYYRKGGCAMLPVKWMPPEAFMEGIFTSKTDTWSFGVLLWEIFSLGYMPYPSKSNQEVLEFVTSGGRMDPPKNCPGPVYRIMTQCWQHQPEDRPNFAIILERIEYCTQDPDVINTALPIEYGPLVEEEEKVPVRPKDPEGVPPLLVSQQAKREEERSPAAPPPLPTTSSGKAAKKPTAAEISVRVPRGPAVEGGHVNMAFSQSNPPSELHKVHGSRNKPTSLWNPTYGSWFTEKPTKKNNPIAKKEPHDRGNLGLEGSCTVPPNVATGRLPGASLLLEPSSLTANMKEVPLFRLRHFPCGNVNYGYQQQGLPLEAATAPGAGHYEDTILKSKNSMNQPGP

[5] = system: Protein cereblon/ALK tyrosine kinase receptor/Echinoderm microtubule-associated protein-like 4 (Homo sapiens), Q9UM73+Q9HC35+Q96SW2 [UNDEFINED MUTATION]; test: PROTAC activity at human CRBN/HiBit-tagged EML4-ALK variant 3b G1202R mutant expressed in mouse BaF3 cells assessed as induction of EML4-ALK variant 3b fusion protein degradation at 2 uM incubated for 4 hrs by Nano-Glo HiBiT assay relative to control; format: cell-based
How it was run: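 Ba/F3 cells stably expressing humanized CRBN and HiBiT-tagged EML4-ALK v3 (WT or mutant) were treated for 4 h. Remaining fusion protein was quantified by HiBiT bioluminescence relative to control.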

[6] = biological target: Protein cereblon/ALK tyrosine kinase receptor/Echinoderm microtubule-associated protein-like 4 (Homo sapiens, UniProt Q9UM73+Q9HC35+Q96SW2); test: PROTAC activity at human CRBN/HiBit-tagged wild type human EML4-ALK variant 3b expressed in mouse BaF3 cells assessed as induction of EML4-ALK variant 3b fusion protein degradation incubated for 4 hrs by Nano-Glo HiBiT assay; format: cell-based
Chain of Protein cereblon/ALK tyrosine kinase receptor/Echinoderm microtubule-associated protein-like 4 (Homo sapiens, UniProt Q9UM73+Q9HC35+Q96SW2) (Q96SW2 whole entry, change not shown, the tested form may be a part): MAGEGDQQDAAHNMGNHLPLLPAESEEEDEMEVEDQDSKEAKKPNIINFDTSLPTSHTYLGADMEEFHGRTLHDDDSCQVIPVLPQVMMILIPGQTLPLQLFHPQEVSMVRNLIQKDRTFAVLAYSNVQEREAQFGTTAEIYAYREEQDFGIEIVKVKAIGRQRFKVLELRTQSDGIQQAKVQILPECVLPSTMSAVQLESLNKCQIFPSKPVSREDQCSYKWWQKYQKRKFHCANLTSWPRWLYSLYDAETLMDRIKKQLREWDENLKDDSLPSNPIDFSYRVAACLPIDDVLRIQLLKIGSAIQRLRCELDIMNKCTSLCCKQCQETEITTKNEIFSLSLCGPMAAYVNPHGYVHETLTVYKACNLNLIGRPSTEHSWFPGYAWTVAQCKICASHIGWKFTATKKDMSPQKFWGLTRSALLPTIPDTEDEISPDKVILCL
Chain of Protein cereblon/ALK tyrosine kinase receptor/Echinoderm microtubule-associated protein-like 4 (Homo sapiens, UniProt Q9UM73+Q9HC35+Q96SW2) (Q9HC35 whole entry, change not shown, the tested form may be a part): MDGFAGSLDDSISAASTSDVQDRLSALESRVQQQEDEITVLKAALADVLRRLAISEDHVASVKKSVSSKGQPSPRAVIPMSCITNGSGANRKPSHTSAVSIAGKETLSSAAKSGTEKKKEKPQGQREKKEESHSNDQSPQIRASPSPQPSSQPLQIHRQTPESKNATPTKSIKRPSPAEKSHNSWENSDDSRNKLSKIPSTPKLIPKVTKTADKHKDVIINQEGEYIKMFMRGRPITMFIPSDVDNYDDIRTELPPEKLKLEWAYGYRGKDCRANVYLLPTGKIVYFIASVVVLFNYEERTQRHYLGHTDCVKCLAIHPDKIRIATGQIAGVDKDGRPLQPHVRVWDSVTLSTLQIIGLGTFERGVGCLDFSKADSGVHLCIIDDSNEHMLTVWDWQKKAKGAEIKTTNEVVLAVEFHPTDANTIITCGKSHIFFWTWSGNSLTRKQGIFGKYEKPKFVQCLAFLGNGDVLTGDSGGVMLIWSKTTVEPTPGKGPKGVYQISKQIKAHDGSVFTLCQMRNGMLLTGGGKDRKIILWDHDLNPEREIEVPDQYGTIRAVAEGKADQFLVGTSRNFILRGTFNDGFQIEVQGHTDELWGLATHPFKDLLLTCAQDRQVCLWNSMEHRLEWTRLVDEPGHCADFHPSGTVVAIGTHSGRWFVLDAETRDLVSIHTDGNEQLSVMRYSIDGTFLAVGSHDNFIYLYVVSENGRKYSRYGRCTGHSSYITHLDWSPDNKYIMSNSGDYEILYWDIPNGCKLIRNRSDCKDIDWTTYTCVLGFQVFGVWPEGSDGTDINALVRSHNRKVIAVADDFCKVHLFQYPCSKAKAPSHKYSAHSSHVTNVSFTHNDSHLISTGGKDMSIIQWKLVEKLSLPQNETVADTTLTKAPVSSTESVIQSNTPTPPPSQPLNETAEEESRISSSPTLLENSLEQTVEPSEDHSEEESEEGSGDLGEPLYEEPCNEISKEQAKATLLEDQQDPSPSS
Chain of Protein cereblon/ALK tyrosine kinase receptor/Echinoderm microtubule-associated protein-like 4 (Homo sapiens, UniProt Q9UM73+Q9HC35+Q96SW2) (Q9UM73 19-1620 limits assumed, change not shown): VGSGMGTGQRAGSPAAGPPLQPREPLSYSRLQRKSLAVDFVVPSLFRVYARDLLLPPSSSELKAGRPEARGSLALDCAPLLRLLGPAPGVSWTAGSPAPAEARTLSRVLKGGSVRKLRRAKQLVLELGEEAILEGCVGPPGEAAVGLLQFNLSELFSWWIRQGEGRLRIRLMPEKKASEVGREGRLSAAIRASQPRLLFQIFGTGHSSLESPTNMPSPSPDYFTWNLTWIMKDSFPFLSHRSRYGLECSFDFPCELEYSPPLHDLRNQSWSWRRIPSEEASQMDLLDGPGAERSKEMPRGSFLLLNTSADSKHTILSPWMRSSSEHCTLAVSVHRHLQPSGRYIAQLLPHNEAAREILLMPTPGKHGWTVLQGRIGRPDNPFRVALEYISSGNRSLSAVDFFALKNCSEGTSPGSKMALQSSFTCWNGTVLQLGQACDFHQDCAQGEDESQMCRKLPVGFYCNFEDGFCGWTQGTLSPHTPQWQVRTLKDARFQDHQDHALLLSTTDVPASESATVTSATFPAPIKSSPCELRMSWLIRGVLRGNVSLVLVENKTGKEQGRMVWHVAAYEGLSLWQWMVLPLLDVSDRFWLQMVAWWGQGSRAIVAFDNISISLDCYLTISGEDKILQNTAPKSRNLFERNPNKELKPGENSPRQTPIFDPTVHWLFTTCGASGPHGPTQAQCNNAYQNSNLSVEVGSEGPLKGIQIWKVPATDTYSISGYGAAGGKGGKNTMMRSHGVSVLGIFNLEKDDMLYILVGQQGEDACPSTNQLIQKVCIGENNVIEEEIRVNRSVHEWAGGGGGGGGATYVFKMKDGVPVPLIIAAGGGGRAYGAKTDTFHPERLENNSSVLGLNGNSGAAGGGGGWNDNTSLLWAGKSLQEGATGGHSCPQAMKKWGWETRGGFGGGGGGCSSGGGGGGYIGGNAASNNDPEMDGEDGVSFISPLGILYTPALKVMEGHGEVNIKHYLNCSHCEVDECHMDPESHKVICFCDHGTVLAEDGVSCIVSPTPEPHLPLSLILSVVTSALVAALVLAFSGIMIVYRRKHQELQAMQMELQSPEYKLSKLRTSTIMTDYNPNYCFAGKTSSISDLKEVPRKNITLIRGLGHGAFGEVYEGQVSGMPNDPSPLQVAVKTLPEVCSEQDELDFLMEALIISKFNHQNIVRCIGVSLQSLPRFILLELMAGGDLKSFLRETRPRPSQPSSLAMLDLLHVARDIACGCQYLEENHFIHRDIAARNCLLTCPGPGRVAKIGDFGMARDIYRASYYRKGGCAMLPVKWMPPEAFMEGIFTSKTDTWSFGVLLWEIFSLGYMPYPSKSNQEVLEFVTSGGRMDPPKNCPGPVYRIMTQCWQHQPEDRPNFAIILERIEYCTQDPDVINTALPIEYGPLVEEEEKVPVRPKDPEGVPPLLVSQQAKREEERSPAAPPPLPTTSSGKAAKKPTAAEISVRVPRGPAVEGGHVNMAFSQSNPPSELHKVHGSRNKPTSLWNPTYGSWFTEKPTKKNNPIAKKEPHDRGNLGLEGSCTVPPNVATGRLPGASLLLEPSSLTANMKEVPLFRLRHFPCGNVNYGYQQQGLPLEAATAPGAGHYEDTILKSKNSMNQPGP

BaF3 [7] = format: functional; conditions: Mus musculus, time 72 hrs
BaF3 [8] = test: Antiproliferative activity against mouse Ba/F3 cells stably expressing HiBiT-tagged EML4-ALK variant 3 C1156Y mutant assessed as cell growth inhibition incubated for 72 hrs by CellTiter-Glo assay; format: functional
How it was run: (§1)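 Ba/F3 cells stably expressing HiBiT-tagged EML4-ALK v3 (wild type or the named kinase-site mutant) were treated with compound for 72 h. Growth inhibition was reported as log GI50.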

BaF3 [9] = test: Antiproliferative activity against mouse Ba/F3 cells stably expressing HiBiT-tagged wild type EML4-ALK variant 3 assessed as cell growth inhibition incubated for 72 hrs by CellTiter-Glo assay; format: functional; how it was run: as §1
BaF3 [10] = test: Antiproliferative activity against mouse Ba/F3 cells stably expressing HiBiT-tagged EML4-ALK variant 3 G1202R mutant assessed as cell growth inhibition incubated for 72 hrs by CellTiter-Glo assay; format: functional; how it was run: as §1
BaF3 [11] = format: functional; conditions: Mus musculus, time 72 hrs, read-out: pGI50 (converted)
HepG2 [12] = test: Cytotoxicity against human HepG2 cells assessed as reduction in cell viability incubated for 48 hrs by Hoechst 33342 staining based imaging analysis; format: toxicity; conditions: hepg2, 48 h
HepG2 [13] = test: Induction of phospholipidosis in human HepG2 cells assessed as […] incubated for 48 hrs by Hoechst 33342 staining based imaging analysis; format: toxicity, cell-based; conditions: hepg2, 48 h
[14] = Oral bioavailability in C57BL/J6 mouse at 10 mg/kg and measured upto 24 hrs by LC-MS/MS analysis; format: ADME, organism-based; conditions: in vivo
How it was run: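 Mouse PK was run with both oral and intravenous dosing, with 10 mg/kg as the study dose. Oral bioavailability was derived from comparing the two routes.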

[15] = Microsomal stability in human liver microsomes at 1 uM measured upto 60 mins in presence of NADPH by LC-MS/MSC analysis; format: ADME, Microsome; conditions: 1 h
[16] = biological target: Ribosomal protein S6 kinase alpha-1 (Homo sapiens) (UniProt Q15418); test: Induction of RSK1 degradation in human MOLT-4 cells incubated for 6 hrs by MS based proteomics analysis; format: cell-based
[17] = biological target: T1, Serine/threonine-protein kinase ULK1 (Homo sapiens) (UniProt O75385); test: Induction of ULK1 degradation in human MOLT-4 cells incubated for 6 hrs by MS based proteomics analysis; format: cell-based
T1 sequence (whole entry): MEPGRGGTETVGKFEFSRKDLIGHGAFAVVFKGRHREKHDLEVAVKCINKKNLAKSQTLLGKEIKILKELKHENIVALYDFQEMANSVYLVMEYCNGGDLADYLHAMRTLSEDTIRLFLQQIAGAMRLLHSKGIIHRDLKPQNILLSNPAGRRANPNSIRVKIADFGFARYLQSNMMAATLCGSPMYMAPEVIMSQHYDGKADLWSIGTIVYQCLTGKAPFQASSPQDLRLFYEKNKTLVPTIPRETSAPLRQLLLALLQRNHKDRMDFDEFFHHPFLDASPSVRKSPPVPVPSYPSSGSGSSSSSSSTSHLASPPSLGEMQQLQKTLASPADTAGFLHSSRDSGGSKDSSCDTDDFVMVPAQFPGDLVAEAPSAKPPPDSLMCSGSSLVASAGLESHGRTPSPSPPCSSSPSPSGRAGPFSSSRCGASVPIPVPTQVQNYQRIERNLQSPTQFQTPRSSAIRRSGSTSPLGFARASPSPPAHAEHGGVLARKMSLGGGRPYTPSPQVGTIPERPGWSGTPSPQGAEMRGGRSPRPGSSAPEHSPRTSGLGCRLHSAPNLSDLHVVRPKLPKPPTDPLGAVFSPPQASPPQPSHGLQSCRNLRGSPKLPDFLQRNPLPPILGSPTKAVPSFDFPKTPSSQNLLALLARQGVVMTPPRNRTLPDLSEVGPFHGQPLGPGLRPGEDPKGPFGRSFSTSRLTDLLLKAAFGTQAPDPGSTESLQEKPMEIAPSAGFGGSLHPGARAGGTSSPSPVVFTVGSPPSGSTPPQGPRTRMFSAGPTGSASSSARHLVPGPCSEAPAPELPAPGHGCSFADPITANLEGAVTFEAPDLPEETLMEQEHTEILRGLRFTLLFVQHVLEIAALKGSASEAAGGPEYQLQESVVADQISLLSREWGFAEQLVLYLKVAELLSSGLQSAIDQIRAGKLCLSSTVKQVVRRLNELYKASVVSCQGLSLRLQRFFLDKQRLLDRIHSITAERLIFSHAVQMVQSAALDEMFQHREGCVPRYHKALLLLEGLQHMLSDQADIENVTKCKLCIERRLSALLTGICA

[18] = biological target: T2, Aurora kinase A (Homo sapiens) (UniProt O14965); test: Induction of AURKA degradation in human MOLT-4 cells incubated for 6 hrs by MS based proteomics analysis; format: cell-based
T2 sequence (whole entry): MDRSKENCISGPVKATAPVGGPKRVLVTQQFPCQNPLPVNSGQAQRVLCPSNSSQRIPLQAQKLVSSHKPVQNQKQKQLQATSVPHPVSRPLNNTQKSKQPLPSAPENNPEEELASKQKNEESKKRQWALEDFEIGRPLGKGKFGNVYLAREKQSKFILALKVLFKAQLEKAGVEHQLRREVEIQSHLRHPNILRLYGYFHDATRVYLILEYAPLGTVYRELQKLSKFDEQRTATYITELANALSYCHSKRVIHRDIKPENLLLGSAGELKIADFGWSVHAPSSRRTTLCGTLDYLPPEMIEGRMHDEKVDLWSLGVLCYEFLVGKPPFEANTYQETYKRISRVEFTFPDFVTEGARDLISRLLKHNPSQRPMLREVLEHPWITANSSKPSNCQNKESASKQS

[19] = biological target: Protein-tyrosine kinase 2-beta (Homo sapiens) (UniProt Q14289); test: Induction of PTK2B degradation in human MOLT-4 cells incubated for 6 hrs by MS based proteomics analysis; format: cell-based
[20] = biological target: Tyrosine-protein kinase Fer (Homo sapiens) (UniProt P16591); test: Induction of FER degradation in human MOLT-4 cells incubated for 6 hrs by MS based proteomics analysis; format: cell-based
[21] = biological target: Protein cereblon/ALK tyrosine kinase receptor/Echinoderm microtubule-associated protein-like 4 (Homo sapiens, UniProt Q9UM73+Q9HC35+Q96SW2, G1202R); test: PROTAC activity at human CRBN/EML4-ALK variant 3b G1202R mutant expressed in mouse BaF3 cells assessed as induction of EML4-ALK fusion protein degradation incubated for 4 hrs by Nano-Glo HiBiT assay; format: cell-based
[22] = Solubility of the compound in FeSSIF at pH 5.0 incubated for 24 hrs under shaking condition by UPLC-UV/HPLC-UV analysis; format: physicochemical
Mus musculus [23] = format: functional, organism-based; conditions: BALB/c, BaF3, dose 10.0 mg/kg, route po, time 14.0 day
Mus musculus [24] = format: functional, organism-based; conditions: BALB/c, BaF3, dose 10.0 mg/kg, route po, time 14.0 day; remark: listed apart in the source
BaF3 [25] = format: functional; conditions: Mus musculus, dose 10.0 mg/kg, route po, time 14.0 day

Row | SMILES | microsomal CLint at 1 µM [2] [µL/min/mg] | GI50 (BaF3 [7]) [nM] | GI50 (BaF3 [8]) [nM] | GI50 (BaF3 [9]) [nM] | GI50 (BaF3 [10]) [nM] | GI50 (BaF3 [11]) [nM] | also measured
1 | Cc1cc(Nc2ncc(Cl)c(Nc3ccccc3S(=O)(=O)C(C)C)n2)c(OC(C)C)cc1C1CCN(CCOCCOCCNC(=O)CNc2cccc3c2C(=O)N(C2CCC(=O)NC2=O)C3=O)CC1 (stereo not given) |  |  |  |  |  |  | pIC50 [4]: 6.01; Activity [5]: < 50%; DC50 [6]: 289 nM
2 | COc1cc(N2CCC(N3CCN(C)CC3)CC2)ccc1Nc1ncc(Cl)c(Nc2ccccc2P(C)(C)=O)n1 [BRIGATINIB] |  | 39.8 | 39.8 | 12.6 | 251 | 200 | 
3 | Cc1cc(Nc2ncc(Cl)c(Nc3ccccc3S(=O)(=O)C(C)C)n2)c(OC(C)C)cc1C1CCNCC1 [CERITINIB] |  | 158 | 316 | 200 | 2000 | 501 | Activity (HepG2 [12]): Non-Toxic; Activity (HepG2 [13]): Non-Toxic
4 | CCc1cc2c(cc1N1CCN(CC3CN(c4ccc5c(c4)C(=O)N(C4CCC(=O)NC4=O)C5=O)C3)CC1)C(C)(C)c1[nH]c3cc(C#N)ccc3c1C2=O (stereo not given) |  |  |  |  |  |  | F [14]: 48%; Stability [15]: Stable
5 | C[C@@H](Oc1cc(-c2cnn(C3CCNCC3)c2)cnc1N)c1c(Cl)ccc(F)c1Cl [CRIZOTINIB] |  | 2000 | 2000 | 1000 | 2000 | 2000 | 
6 | COc1cc(C2CCN(CCCC#Cc3cccc4c3CN(C3CCC(=O)NC3=O)C4=O)CC2)c(C)cc1Nc1ncc(Cl)c(Nc2ccccc2S(=O)(=O)C(C)C)n1 (stereo not given) | 10.5 |  |  |  |  |  | F [14]: 9%; Activity [16]: Active; Activity [17]: Active; pIC50 [4]: 6.27; Activity (Erythrocyte [1]): Non-Toxic; Activity [18]: Active; Activity [19]: Active; Activity [20]: Active; DC50 [21]: 43 nM; DC50 [6]: 6.6 nM; Activity (Erythrocyte [3]): Non-Toxic
7 | CCc1cc2c(cc1N1CCC(N3CCOCC3)CC1)C(C)(C)c1[nH]c3cc(C#N)ccc3c1C2=O [ALECTINIB] |  | 79.4 | 79.4 | 12.6 | 398 | 501 | 
8 | C[C@H]1Oc2cc(cnc2N)-c2c(nn(C)c2C#N)CN(C)C(=O)c2ccc(F)cc21 [LORLATINIB] |  | 50.1 | 39.8 | 3.16 | 100 | 501 | Activity (Mus musculus [23]): Active; Activity (Mus musculus [24]): Active; Activity (BaF3 [25]): inactive

Now from value to compound, other results behind:

Row | microsomal CLint at 1 µM [2] [µL/min/mg] | GI50 (BaF3 [7]) [nM] | GI50 (BaF3 [8]) [nM] | GI50 (BaF3 [9]) [nM] | GI50 (BaF3 [10]) [nM] | GI50 (BaF3 [11]) [nM] | SMILES | also measured
9 | 5.4 |  |  |  |  |  | COc1cc(C2CCN(CCCCCC#Cc3cccc4c3CN(C3CCC(=O)NC3=O)C4=O)CC2)c(C)cc1Nc1ncc(Cl)c(Nc2ccccc2S(=O)(=O)C(C)C)n1 (stereo not given) | Activity (Erythrocyte [1]): Toxic; Activity (Erythrocyte [3]): Toxic
10 | 14.8 |  |  |  |  |  | COc1cc(C2CCN(CC#Cc3ccc4c(c3)CN(C3CCC(=O)NC3=O)C4=O)CC2)c(C)cc1Nc1ncc(Cl)c(Nc2ccccc2S(=O)(=O)C(C)C)n1 (stereo not given) | 
11 | 39 |  |  |  |  |  | COc1cc(CCNCCCCCC#Cc2cccc3c2CN(C2CCC(=O)NC2=O)C3=O)c(C)cc1Nc1ncc(Cl)c(Nc2ccccc2S(=O)(=O)C(C)C)n1 (stereo not given) | F [14]: 0.2%; solubility thermodynamic at 24 h [22]: 686 µM (≈ 567 µg/mL); Activity (Erythrocyte [1]): Toxic; Activity (Erythrocyte [3]): Toxic
12 | 25.2 |  |  |  |  |  | COc1cc(C2CCN(CC3CN(c4ccc5c(c4)CN(C4CCC(=O)NC4=O)C5=O)C3)CC2)c(C)cc1Nc1ncc(Cl)c(Nc2ccccc2S(=O)(=O)C(C)C)n1 (stereo not given) | 
13 | 59 |  |  |  |  |  | COc1cc(CCNCCCCCC#Cc2cccc3c2C(=O)N(C2CCC(=O)NC2=O)C3=O)c(C)cc1Nc1ncc(Cl)c(Nc2ccccc2S(=O)(=O)C(C)C)n1 (stereo not given) | Activity (Erythrocyte [1]): Toxic; Activity (Erythrocyte [3]): Toxic
14 |  | 15.8 | 39.8 | 15.8 | 126 | 126 | COc1cc(C2CCN(CC3CN(c4ccc5c(c4)C(=O)N(C4CCC(=O)N(C)C4=O)C5=O)C3)CC2)c(C)cc1Nc1ncc(Cl)c(Nc2ccccc2S(=O)(=O)C(C)C)n1 (stereo not given) | 

Source: ChEMBL document CHEMBL5352501, “Catalytic Degraders Effectively Address Kinase Site Mutations in EML4-ALK Oncogenic Fusions” (J Med Chem, 2023)
